From paper PMC9582641 (Molecular Biology of the Cell, 2022)
Where no end group is shown, it is not given here. [ ]: non-standard residue; d: D form. Lys(Me3) = C[N+](C)(C)CCCC[C@H](N)C(=O)O; pT = C[C@@H](OP(=O)(O)O)[C@H](N)C(=O)O; Lys(Me2) = CN(C)CCCC[C@H](N)C(=O)O; Lys(Me) = CNCCCC[C@H](N)C(=O)O

B1: histone H3 peptide H3K4me3(1-12) (peptide, UniProt P68431 2-13, looked up)
peptide: ART[Lys(Me3)]QTARKSTG
B2: histone H3 peptide H3T3phK4ac(1-12) (peptide, UniProt P68431 2-13, looked up)
peptide: AR[pT]K(Ac)QTARKSTG
B3: histone H3 peptide H3K4me2(1-12) (peptide, UniProt P68431 2-13, looked up)
peptide: ART[Lys(Me2)]QTARKSTG
B4: histone H3 peptide H3T3phK4me2(1-12) (peptide, UniProt P68431 2-13, looked up)
peptide: AR[pT][Lys(Me2)]QTARKSTG
B5: histone H3 peptide H3K4me1(1-12) (peptide, UniProt P68431 2-13, looked up)
peptide: ART[Lys(Me)]QTARKSTG
B6: histone H3 peptide H3T3phK4me3(1-12) (peptide, UniProt P68431 2-13, looked up)
peptide: AR[pT][Lys(Me3)]QTARKSTG
B7: histone H3 peptide H3T3phK4me1(1-12) (peptide, UniProt P68431 2-13, looked up)
peptide: AR[pT][Lys(Me)]QTARKSTG

Assays:
hSurvivin = hSurvivin (Homo sapiens, UniProt O15392); conditions: ITC, pH 7.2, 25°C; ref Niedzialkowska et al. (2012); cited from earlier work
U2OS cells [1] = assay: Histone H3K4ac immunoblot in U2OS cells after HAT inhibition or Tip60 depletion; assay type: cell-based; conditions: for H3K4ac level: U2OS cells, anti-H3K4ac immunoblot
Summary of the method: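 Asynchronous and nocodazole-arrested mitotic U2OS cells were treated with the Tip60 acetyltransferase inhibitor Nu9056 for 1 h. Separately, U2OS cells engineered for doxycycline-induced shRNA against Tip60 were depleted of Tip60. Histone H3 K4 acetylation was read by immunoblot with anti-H3K4ac antibody at 1:1000.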

U2OS cells [2] = assay: Aurora B at centromeres of interphase; assay type: cell-based; conditions: interphase (S/G2) cells, immunofluorescence, ACA mask
U2OS cells [3] = assay type: cell-based; conditions: HDAC3 shRNA, immunofluorescence
[4] = target: human Survivin (hSurvivin) (human, UniProt O15392 1-142); assay: ITC
Sequence of human Survivin (hSurvivin) (O15392 whole entry): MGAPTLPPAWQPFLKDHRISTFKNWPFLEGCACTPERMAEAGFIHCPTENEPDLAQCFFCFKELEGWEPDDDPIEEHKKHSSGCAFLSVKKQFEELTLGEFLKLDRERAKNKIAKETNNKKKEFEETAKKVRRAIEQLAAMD

Sequence of hSurvivin (O15392 whole entry): as above

Molecule	dH [4]	stoichiometry N [4]	further results
H3(1-12): first 12 amino acids of histone H3; values from Niedzialkowska et al. (2012)	–	–	–TΔS (hSurvivin): –4040 cal/mol
Clc1ccc(-c2csc(NN=C3CCCC3)n2)cc1 [CTPH2]	–	–	H3K4ac level (U2OS cells [1]): not GCN5 (CTPH2) or p300/CBP (Inhibitor VI) resulted in decreased H3K4ac levels
c1cc(SSc2ccns2)sn1 [Nu9056]	–	–	H3K4ac level (U2OS cells [1]): resulted in decreased H3K4ac levels; H3K4ac level in mitotic cells (U2OS cells [1]; mitotic U2OS cells, nocodazole arrested, Nu9056 for 1 h, immunoblot): also sensitive to the Tip60 inhibitor; Aurora B localization at centromeres in interphase cells (U2OS cells [2]): leads to Aurora B localization at centromeres in interphase (S/G2) cells
shHDAC3: HDAC3 shRNA targeting sequence AGAAGTCCACTACCTGGTT (the letters are possibly those of the target site)	–	–	Aurora B at centromeres after HDAC3 depletion (U2OS cells [3]): most of the Aurora B remains on noninner centromeric (chromosome arm) regions after HDAC3 depletion
H3T3ph(1-12): histone H3 residues 1-12 with T3 phosphorylation; values from Niedzialkowska et al. (2012)	–	–	–TΔS (hSurvivin): –2800 cal/mol
B1	-6 ± 0.7 kcal/mol	0.83 ± 0.07	–
B2	-7.3 ± 0.1 kcal/mol	0.965 ± 0.009	–
B3	-2.61 ± 0.04 kcal/mol	0.899 ± 0.01	–
B4	-6.25 ± 0.06 kcal/mol	0.873 ± 0.004	–
B5	-2.68 ± 0.06 kcal/mol	1.08 ± 0.012	–
B6	-4.63 ± 0.09 kcal/mol	1.21 ± 0.02	–
B7	-4.692 ± 0.026 kcal/mol	1.03 ± 0.005	–
